The text below walks through data of ChEMBL document CHEMBL3098022, “Multifunctional cholinesterase and amyloid Beta fibrillization modulators. Synthesis and biological investigation” (ACS Med Chem Lett, 2013).

Assay [1] has as its target T1, Amyloid-beta precursor protein (Homo sapiens, UniProt P05067). Description: Inhibition of amyloid beta (1 to 42) aggregation (unknown origin) at 5 uM by ThT-based fluorescence assay.
The target in assay [2] is T2, Acetylcholinesterase (Homo sapiens, UniProt P22303). Description: Inhibition of human acetylcholine esterase-induced amyloid beta (1 to 40) aggregation at 100 uM by ThT-based fluorescence assay.
The target of assay [3] is T1, Amyloid-beta precursor protein. Description: Inhibition of amyloid beta (1 to 42) oligomerization (unknown origin) assessed as amorphous aggregates formation at 50 to 500 uM by transmission electron microscopy. An outline of the steps: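 Aβ1-42 samples were imaged by transmission electron microscopy with 50 µM test compound added, n = 2.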
The target is the same in assay [4]. Description: Inhibition of amyloid beta (1 to 42) oligomerization (unknown origin) assessed as depletion of higher molecular weight oligomers formation at 200 to 500 uM by capillary electrophoresis method. The following applies: TDE = time-dependent effect.
Assay [5] deals with Cholinesterase (Homo sapiens, UniProt P06276). Description: Inhibition of human butyrylcholine esterase.
For assay [6], the target named is T1, Amyloid-beta precursor protein. Description: Inhibition of amyloid beta (1 to 42) oligomerization (unknown origin) assessed as inhibition of toxic aggregate formation at 500 uM after 24 hrs by capillary electrophoresis method.
For assay [7], the species on record is Homo sapiens. Description: Selectivity ratio of Ki for human acetylcholine esterase to Ki for human butyrylcholine esterase.
Assay [8] has as its target T2, Acetylcholinesterase. Description: Inhibition of human acetylcholine esterase.
Assay [9] deals with T1, Amyloid-beta precursor protein. Description: Inhibition of amyloid beta (1 to 42) oligomerization (unknown origin) assessed as oligomer stabilization at 200 uM after 2 days by capillary electrophoresis method.
For assay [10] the target is unchanged. Description: Inhibition of amyloid beta (1 to 42) oligomerization (unknown origin) assessed as disaggregation of toxic oligomers and precipitation at 200 to 500 uM by transmission electron microscopy relative to control.
Assay [11] has the same target. Description: Inhibition of amyloid beta (1 to 42) oligomerization (unknown origin) assessed as oligomer stabilization at 200 uM measured immediately by capillary electrophoresis method.
Assay [12] has the same target. Description: Inhibition of amyloid beta (1 to 42) oligomerization (unknown origin) assessed as oligomer stabilization at 200 uM after 6 hrs by capillary electrophoresis method.
Assay [13] has the same target. Description: Inhibition of amyloid beta (1 to 42) oligomerization (unknown origin) assessed as depletion of higher molecular weight oligomers after 6 hrs to 2 days by capillary electrophoresis method.
For assay [14] the target is unchanged. Description: Inhibition of amyloid beta (1 to 42) oligomerization (unknown origin) assessed as stable smaller oligomer formation at 500 uM after 24 hrs by capillary electrophoresis method.
The target of assay [15] is T2, Acetylcholinesterase. Description: Inhibition of human acetylcholine esterase-induced amyloid beta (1 to 40) aggregation by ThT-based fluorescence assay.
Assay [16] deals with T1, Amyloid-beta precursor protein. Description: Inhibition of amyloid beta (1 to 42) aggregation (unknown origin) after 24 hrs by ThT-based fluorescence assay.

The inhibition is the percentage by which the read-out fell short of the control. In general, Ki refers to a measure of affinity in units of concentration, obtained from inhibition or displacement. A higher Ki goes with a looser hold on the target. Broadly, the IC50 is the concentration that gives 50% inhibition. A high value points to lower potency.

The source made the active and inactive calls. No cut-off for these calls is given here.

T2 sequence (P22303 whole entry): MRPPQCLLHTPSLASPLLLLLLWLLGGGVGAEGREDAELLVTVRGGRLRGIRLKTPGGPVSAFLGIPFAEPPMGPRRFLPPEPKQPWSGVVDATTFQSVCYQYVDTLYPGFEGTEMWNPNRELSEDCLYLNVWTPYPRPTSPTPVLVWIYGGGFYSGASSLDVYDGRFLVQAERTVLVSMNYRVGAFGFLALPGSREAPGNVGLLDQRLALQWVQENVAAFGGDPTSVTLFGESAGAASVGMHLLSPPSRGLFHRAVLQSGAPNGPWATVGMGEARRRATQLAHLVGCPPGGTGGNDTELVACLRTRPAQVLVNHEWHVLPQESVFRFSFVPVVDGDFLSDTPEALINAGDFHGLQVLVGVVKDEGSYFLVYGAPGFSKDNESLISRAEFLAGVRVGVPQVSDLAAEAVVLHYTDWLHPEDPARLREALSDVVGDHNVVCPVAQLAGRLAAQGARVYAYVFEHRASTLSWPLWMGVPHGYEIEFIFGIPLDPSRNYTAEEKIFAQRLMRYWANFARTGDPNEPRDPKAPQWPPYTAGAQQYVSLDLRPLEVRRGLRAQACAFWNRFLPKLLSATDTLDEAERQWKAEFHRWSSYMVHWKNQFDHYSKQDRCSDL
T1 sequence (P05067 whole entry): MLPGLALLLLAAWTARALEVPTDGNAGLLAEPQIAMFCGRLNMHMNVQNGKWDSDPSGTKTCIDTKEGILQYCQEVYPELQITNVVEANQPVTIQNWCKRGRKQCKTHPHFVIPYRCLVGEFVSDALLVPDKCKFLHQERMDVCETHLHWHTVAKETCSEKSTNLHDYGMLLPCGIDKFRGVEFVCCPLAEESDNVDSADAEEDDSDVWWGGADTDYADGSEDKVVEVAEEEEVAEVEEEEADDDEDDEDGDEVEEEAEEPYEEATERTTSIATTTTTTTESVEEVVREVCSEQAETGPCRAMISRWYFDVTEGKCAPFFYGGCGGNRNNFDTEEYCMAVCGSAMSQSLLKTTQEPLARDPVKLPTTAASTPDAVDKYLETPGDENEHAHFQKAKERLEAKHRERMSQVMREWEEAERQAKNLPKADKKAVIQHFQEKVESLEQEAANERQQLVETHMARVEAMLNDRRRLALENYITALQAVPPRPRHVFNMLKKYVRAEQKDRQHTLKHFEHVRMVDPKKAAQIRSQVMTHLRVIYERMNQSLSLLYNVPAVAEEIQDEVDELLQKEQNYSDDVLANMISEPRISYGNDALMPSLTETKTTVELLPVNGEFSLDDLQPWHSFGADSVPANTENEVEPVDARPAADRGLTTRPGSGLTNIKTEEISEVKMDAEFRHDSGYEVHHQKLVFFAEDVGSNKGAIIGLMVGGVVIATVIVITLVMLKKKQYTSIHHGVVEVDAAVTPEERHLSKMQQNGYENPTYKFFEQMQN
Cholinesterase, sequence (P06276 whole entry): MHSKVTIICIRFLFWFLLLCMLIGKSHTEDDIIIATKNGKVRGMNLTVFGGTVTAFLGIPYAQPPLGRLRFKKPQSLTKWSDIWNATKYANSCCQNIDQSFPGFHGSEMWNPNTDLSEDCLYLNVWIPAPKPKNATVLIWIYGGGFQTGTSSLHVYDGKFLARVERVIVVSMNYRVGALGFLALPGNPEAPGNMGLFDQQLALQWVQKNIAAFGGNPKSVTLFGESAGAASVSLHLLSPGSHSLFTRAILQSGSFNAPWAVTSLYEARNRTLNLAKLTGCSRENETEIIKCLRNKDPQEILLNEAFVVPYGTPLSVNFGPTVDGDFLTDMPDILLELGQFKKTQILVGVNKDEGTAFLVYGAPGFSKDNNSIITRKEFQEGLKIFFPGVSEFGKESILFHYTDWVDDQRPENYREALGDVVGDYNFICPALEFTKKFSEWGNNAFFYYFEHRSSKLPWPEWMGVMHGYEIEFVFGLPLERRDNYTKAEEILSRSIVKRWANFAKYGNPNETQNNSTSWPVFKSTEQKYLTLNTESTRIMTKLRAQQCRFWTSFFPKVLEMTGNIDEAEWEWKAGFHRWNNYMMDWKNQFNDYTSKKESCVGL

For the compound `c1ccc2c(NCCCCCCCNc3c4c(nc5ccccc35)CCCC4)c3c(nc2c1)CCCC3`, the inhibition in [1] stood at 8.4%.
As to `O=C(CC[C@H](NC(=O)CNC(=O)OCc1ccccc1)C(=O)N[C@@H](Cc1ccccc1)C(=O)OCc1ccccc1)NCC(=O)Nc1cccc2c(NCCCCCCCCNc3c4c(nc5ccccc35)CCCC4)c3c(nc12)CCCC3`, the inhibition in assay [2] was 26%; in assay [4], “tde”; in assay [11], 82.5%; in assay [12], 87.2%; in [13], “Dose-dependent effect”; in [1], 81%. The inhibition result in assay [3], in [6], in assay [9], in [10] and in assay [14] was “Active” each time. The inhibition constant Ki in assay [5] is 40.9 nM; in [8], 1.92 nM. Moreover, in assay [7], the Ratio Ki was 0.038.
`CN(CCCCNc1c2c(nc3c(NC(=O)CNC(=O)CC[C@H](NC(=O)CNC(=O)OCc4ccccc4)C(=O)N[C@@H](Cc4ccccc4)C(=O)OCc4ccccc4)cccc13)CCCC2)CCCNc1c2c(nc3ccccc13)CCCC2` returned an inhibition in assay [2] of 42%. Further, the inhibitory constant (Ki) in assay [5] worked out at 21.3 nM; in assay [8] it was 1.48 nM. Besides, in assay [7], the Ratio Ki came to 0.07. For the same compound, the IC50 in [15] turned out to be 113000 nM; in assay [16] it was 51000 nM.
Regarding `O=[N+]([O-])c1cccc2c(NCCCCCCCCNc3c4c(nc5ccccc35)CCCC4)c3c(nc12)CCCC3`, the values for the Ki in [5] and in [8] were 0.06 nM and 0.78 nM, respectively. The Ratio Ki in assay [7] is 13.
The compound `CN(CCCCNc1c2c(nc3ccccc13)CCCC2)CCCNc1c2c(nc3c(NC(=O)CNC(=O)CC[C@H](NC(=O)CNC(=O)OCc4ccccc4)C(=O)N[C@@H](Cc4ccccc4)C(=O)OCc4ccccc4)cccc13)CCCC2` gave an inhibition in assay [2] of 42%. Also, the Ki in [5] worked out at 61.8 nM; in [8] it was 5.02 nM. Further, the Ratio Ki in assay [7] was 0.081.
Take `Nc1cccc2c(NCCCCCCCCNc3c4c(nc5ccccc35)CCCC4)c3c(nc12)CCCC3`: the inhibitory constant (Ki) is 8.26 nM in assay [5] and 0.23 nM in assay [8]. Further, the Ratio Ki in [7] turned out to be 0.028.
